Reference: ChEMBL document CHEMBL1147862, “Studies on synthesis and pharmacological activities of 3,6-disubstituted-1,2,4-triazolo[3,4-b]-1,3,4-thiadiazoles and their dihydro analogues” (2007)

Experiments:
Assay type in all cases: functional
[1] = system: Mus musculus; experiment: Analgesic activity in Swiss mouse assessed as increase in reaction time at 20 mg/kg, po after 90 mins by Eddy's hot plate technique
How it was run: (§1)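 Swiss mice of either sex, 25–35 g, placed one at a time on a hot plate held at 55 °C. End point is paw licking or jumping, whichever comes first, with a 15 s cut-off to avoid paw injury. Reaction time is recorded and reported as percent increase in reaction time.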

[2] = system: Escherichia coli; experiment: Antibacterial activity against Escherichia coli at 10 ug/ml by agar plate diffusion technique; conditions: read-out: IZ
[3] = system: Escherichia coli; experiment: Antibacterial activity against Escherichia coli at 20 ug/ml by agar plate diffusion technique; conditions: read-out: IZ
[4] = system: Rattus norvegicus; experiment: Antiinflammatory activity in Wistar Albino rat assessed as inhibition of carrageenan-induced paw oedema at 20 mg/kg after 3 hrs relative to control
How it was run: (§2)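 Wistar albino rats, 150–200 g, six per group, dosed orally with a 20 mg/kg suspension; control gets 0.1 ml 1% gum acacia. After 30 min, 0.1 ml 1% carrageenan in saline is injected subplantar into the right hind paw. Paw volume is read by plethysmograph at 0–4 h. Inhibition = 100(1 − Vtest/Vcontrol) on mean volume increase.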

[5] = system: Candida albicans; experiment: Antifungal activity against Candida albicans at 20 ug/ml by paper disc method; conditions: read-out: IZ
[6] = system: Staphylococcus aureus; experiment: Antibacterial activity against Staphylococcus aureus at 10 ug/ml by agar plate diffusion technique; conditions: read-out: IZ
[7] = system: Pseudomonas aeruginosa; experiment: Antibacterial activity against Pseudomonas aeruginosa at 30 ug/ml by agar plate diffusion technique; conditions: read-out: IZ
[8] = system: Pseudomonas aeruginosa; experiment: Antibacterial activity against Pseudomonas aeruginosa at 20 ug/ml by agar plate diffusion technique; conditions: read-out: IZ
[9] = system: Bacillus subtilis; experiment: Antibacterial activity against Bacillus subtilis at 10 ug/ml by agar plate diffusion technique; conditions: read-out: IZ
[10] = system: Aspergillus niger; experiment: Antifungal activity against Aspergillus niger at 30 ug/ml by paper disc method; conditions: read-out: IZ
[11] = system: Bacillus subtilis; experiment: Antibacterial activity against Bacillus subtilis at 20 ug/ml by agar plate diffusion technique; conditions: read-out: IZ
[12] = system: Rattus norvegicus; experiment: Antiinflammatory activity in Wistar Albino rat assessed as inhibition of carrageenan-induced paw oedema at 20 mg/kg after 4 hrs relative to control; how it was run: as §2
[13] = system: Escherichia coli; experiment: Antibacterial activity against Escherichia coli at 30 ug/ml by agar plate diffusion technique; conditions: read-out: IZ
[14] = system: Mus musculus; experiment: Analgesic activity in Swiss mouse assessed as increase in reaction time at 20 mg/kg, po after 30 mins by Eddy's hot plate technique; how it was run: as §1
[15] = system: Candida albicans; experiment: Antifungal activity against Candida albicans at 30 ug/ml by paper disc method; conditions: read-out: IZ
[16] = system: Staphylococcus aureus; experiment: Antibacterial activity against Staphylococcus aureus at 30 ug/ml by agar plate diffusion technique; conditions: read-out: IZ
[17] = system: Aspergillus niger; experiment: Antifungal activity against Aspergillus niger at 10 ug/ml by paper disc method; conditions: read-out: IZ
[18] = system: Mus musculus; experiment: Analgesic activity in Swiss mouse assessed as increase in reaction time at 20 mg/kg, po after 60 mins by Eddy's hot plate technique; how it was run: as §1
[19] = system: Pseudomonas aeruginosa; experiment: Antibacterial activity against Pseudomonas aeruginosa at 10 ug/ml by agar plate diffusion technique; conditions: read-out: IZ
[20] = system: Rattus norvegicus; experiment: Antiinflammatory activity in Wistar Albino rat assessed as inhibition of carrageenan-induced paw oedema at 20 mg/kg after 2 hrs relative to control; how it was run: as §2
[21] = system: Staphylococcus aureus; experiment: Antibacterial activity against Staphylococcus aureus at 20 ug/ml by agar plate diffusion technique; conditions: read-out: IZ
[22] = system: Aspergillus niger; experiment: Antifungal activity against Aspergillus niger at 20 ug/ml by paper disc method; conditions: read-out: IZ
[23] = system: Bacillus subtilis; experiment: Antibacterial activity against Bacillus subtilis at 30 ug/ml by agar plate diffusion technique; conditions: read-out: IZ
[24] = system: Candida albicans; experiment: Antifungal activity against Candida albicans at 10 ug/ml by paper disc method; conditions: read-out: IZ
[25] = system: Rattus norvegicus; experiment: Antiinflammatory activity in Wistar Albino rat assessed as inhibition of carrageenan-induced paw oedema at 20 mg/kg after 1 hr relative to control; how it was run: as §2

Row | Structure (SMILES) | Activity [1] | zone of inhibition at 10 µg/mL [2] | zone of inhibition at 20 µg/mL [3] | inhibition in vivo at 20 mg/kg [4] | zone of inhibition at 20 µg/mL [5] | zone of inhibition at 10 µg/mL [6] | zone of inhibition at 30 µg/mL [7] | zone of inhibition at 20 µg/mL [8] | zone of inhibition at 10 µg/mL [9] | zone of inhibition at 30 µg/mL [10] | zone of inhibition at 20 µg/mL [11] | inhibition in vivo at 20 mg/kg [12] | zone of inhibition at 30 µg/mL [13] | Activity [14] | zone of inhibition at 30 µg/mL [15] | zone of inhibition at 30 µg/mL [16] | zone of inhibition at 10 µg/mL [17] | Activity [18] | zone of inhibition at 10 µg/mL [19] | inhibition in vivo at 20 mg/kg [20] | further results
1 | Cc1occc1-c1nnc2sc(Cc3c[nH]c4ccccc34)nn12 | 35.33% | 5.78 mm | 9.18 mm | 26.5% | 9.3 mm | 5.12 mm | 13.5 mm | 8.9 mm | 5.67 mm | 13.2 mm | 8.75 mm | 30% | 13.6 mm | 6.66% | 12.7 mm | 13.5 mm | 5.6 mm | 22.22% | 4.85 mm | 21.5% | zone of inhibition at 20 µg/mL [21]: 8.19 mm; zone of inhibition at 20 µg/mL [22]: 8.74 mm; zone of inhibition at 30 µg/mL [23]: 13.8 mm; zone of inhibition at 10 µg/mL [24]: 5.38 mm; inhibition in vivo at 20 mg/kg [25]: 16%
2 | COc1ccc(Cl)c(-c2nnc3sc(Cc4c[nH]c5ccc(OC)cc45)nn23)c1 | 31.48% | 5.1 mm | 8.39 mm | 21.4% | 9.2 mm | 4.58 mm | 12.8 mm | 9.18 mm | 4.76 mm | 12.2 mm | 8.79 mm | 33.9% | 13.2 mm | 13.69% | 11.2 mm | 13.7 mm | 5.38 mm | 23.76% | 4.83 mm | 14.4% | zone of inhibition at 20 µg/mL [21]: 8.52 mm; zone of inhibition at 20 µg/mL [22]: 10.1 mm; zone of inhibition at 30 µg/mL [23]: 13.2 mm; zone of inhibition at 10 µg/mL [24]: 5.44 mm; inhibition in vivo at 20 mg/kg [25]: 6.1%
3 | COc1ccc(Cl)c(-c2nnc3n2NC(c2ccc[nH]2)S3)c1 (stereo not given) | 21.1% | 4.71 mm | 7.9 mm | 18.4% | 8.82 mm | 1.33 mm | 8 mm | 4.33 mm | 1.67 mm | 12.3 mm | 4 mm | 20.6% | 14.3 mm | 4.86% | 13.4 mm | 8.33 mm | 4.89 mm | 14.48% | 1.33 mm | 15.2% | zone of inhibition at 20 µg/mL [21]: 4.33 mm; zone of inhibition at 20 µg/mL [22]: 9.17 mm; zone of inhibition at 30 µg/mL [23]: 8.33 mm; zone of inhibition at 10 µg/mL [24]: 4.61 mm; inhibition in vivo at 20 mg/kg [25]: 12.8%
